According to ChEMBL document CHEMBL3603733, “Synthesis and biological evaluation of (3',5'-dichloro-2,6-dihydroxy-biphenyl-4-yl)-aryl/alkyl-methanone selective CB2 inverse agonist” (Bioorg Med Chem, 2015):
Active and inactive are the calls of the source. The calls are words filed in the database; no cut-off is given here.

Columns and labels:
[1] = biological target: T1, Cannabinoid receptor 1 (Homo sapiens, UniProt P21554); assay: Inverse agonist activity at CB1 receptor (unknown origin) expressed in HEK cells assessed as increase in cAMP production measured at 50 mins by ACTOne dye-based fluorescence assay in presence of forskolin and Ro 20-1724; type: functional, cell-based, HEK293
Outline: (§1)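 HEK-CNG+CB1 or HEK-CNG+CB2 cells, plus parental HEK-CNG, were plated at 50,000 cells/well in DMEM with 10% FBS the day before. Membrane potential dye was loaded for 1 h in the dark at room temperature. Ligands were added at 5x10⁻⁶ to 5x10⁻¹⁰ final, with 25 µM Ro 20-1724 and 800 nM forskolin, in DPBS with 2.5% DMSO. Fluorescence (Ex 540, Em 590 nm) was read at 50 min. At least six biological replicates were run, with non-linear fitting.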

[2] = biological target: T2, Cannabinoid receptor 2 (Homo sapiens, UniProt P34972); assay: Inverse agonist activity at CB2 receptor (unknown origin) expressed in HEK cells assessed as increase in cAMP production measured at 50 mins by ACTOne dye-based fluorescence assay in presence of forskolin and Ro 20-1724; type: functional, cell-based, HEK293
Outline: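 HEK-CNG+CB1 or HEK-CNG+CB2 cells, plus parental HEK-CNG, were plated at 50,000 cells/well in DMEM with 10% FBS the day before. Membrane potential dye was loaded for 1 h in the dark at room temperature. At least six biological replicates were run, with non-linear fitting.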

[3] = biological target: T1, Cannabinoid receptor 1; assay: Displacement of [3H]-CP55940 from CB1 receptor (unknown origin) expressed in HEK-CNG cell membranes after 90 mins by liquid scintillation counting analysis
[4] = biological target: T2, Cannabinoid receptor 2; assay: Displacement of [3H]-CP55940 from CB2 receptor (unknown origin) expressed in HEK-CNG cell membranes after 90 mins by liquid scintillation counting analysis
[5] = biological target: T2, Cannabinoid receptor 2; assay: Inverse agonist activity at CB2 receptor (unknown origin) expressed in HEK cells assessed as increase in cAMP production at 5 x 10^-6 to 5 x 10^-10 M measured at 50 mins by ACTOne dye-based fluorescence assay in presence of forskolin and Ro 20-1724 relative to control; type: functional, cell-based; conditions: HEK293; outline: as §1
[6] = biological target: T1, Cannabinoid receptor 1; assay: Inverse agonist activity at CB1 receptor (unknown origin) expressed in HEK cells assessed as increase in cAMP production at 5 x 10^-6 to 5 x 10^-10 M measured at 50 mins by ACTOne dye-based fluorescence assay in presence of forskolin and Ro 20-1724 relative to control; type: functional, cell-based; conditions: HEK293; outline: as §1
[7] = biological target: T2, Cannabinoid receptor 2; assay: Non-competitive antagonist activity at CB2 receptor (unknown origin) expressed in HEK cells incubated in dark condition for 30 mins prior to CP55940 addition measured at 50 mins by Schild plot analysis; type: cell-based; conditions: HEK293
Outline: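 HEK-CNG+CB2 cells were loaded with membrane potential dye. After 30 min, antagonist in DPBS with 2.5% DMSO was added and incubated 30 more min in the dark at room temperature. CP 55,940 was then added with 25 µM Ro 20-1724 and 800 nM forskolin (final). Fluorescence was read at 50 min.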

[8] = species: Homo sapiens; assay: Selectivity ratio of Ki for CB1 receptor (unknown origin) to Ki for CB2 receptor (unknown origin)

T2 sequence (P34972 whole entry): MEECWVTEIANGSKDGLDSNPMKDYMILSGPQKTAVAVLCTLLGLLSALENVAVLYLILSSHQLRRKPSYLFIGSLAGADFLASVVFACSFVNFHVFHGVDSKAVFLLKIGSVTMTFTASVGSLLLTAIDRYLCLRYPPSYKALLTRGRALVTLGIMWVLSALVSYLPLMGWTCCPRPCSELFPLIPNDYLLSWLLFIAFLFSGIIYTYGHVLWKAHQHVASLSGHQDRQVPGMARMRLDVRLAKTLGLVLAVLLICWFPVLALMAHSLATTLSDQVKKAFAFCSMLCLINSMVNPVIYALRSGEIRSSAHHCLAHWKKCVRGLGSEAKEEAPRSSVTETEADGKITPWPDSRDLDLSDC
T1 sequence (P21554 whole entry): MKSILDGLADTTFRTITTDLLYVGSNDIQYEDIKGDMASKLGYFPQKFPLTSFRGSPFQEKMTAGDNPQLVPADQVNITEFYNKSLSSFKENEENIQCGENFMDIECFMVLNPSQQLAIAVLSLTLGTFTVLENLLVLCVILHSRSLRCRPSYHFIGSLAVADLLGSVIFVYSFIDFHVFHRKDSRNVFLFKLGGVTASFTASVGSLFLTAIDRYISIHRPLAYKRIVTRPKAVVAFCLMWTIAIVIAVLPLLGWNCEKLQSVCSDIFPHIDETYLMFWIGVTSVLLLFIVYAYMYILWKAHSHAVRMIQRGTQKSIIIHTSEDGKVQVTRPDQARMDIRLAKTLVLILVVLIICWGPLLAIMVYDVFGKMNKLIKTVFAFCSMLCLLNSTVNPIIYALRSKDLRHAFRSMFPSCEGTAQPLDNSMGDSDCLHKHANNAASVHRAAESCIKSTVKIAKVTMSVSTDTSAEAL

SMILES | EC50 ([1]; hek293) | EC50 ([2]; hek293) | Ki [3] [µM] | Ki [4] [µM] | EC50 ([2]; read-out: EC50) [µM] | Efficacy [5] | Efficacy [6] | EC50 ([1]; read-out: EC50) [µM] | inhibition [7] | Ratio Ki [8]
COc1cc(C(=O)c2ccc(Cl)cc2)cc(OC)c1-c1cc(Cl)cc(Cl)c1 | Not Active | Not Active | > 10 | > 10 | – | – | – | – | – | –
CC(C)c1ccc(C(=O)c2cc(O)c(-c3cc(Cl)cc(Cl)c3)c(O)c2)cc1 | Not Active | – | 3.33 | 0.161 | 0.182 | 56% | – | – | – | –
CC(C)(C)c1ccc(C(=O)c2cc(O)c(-c3cc(Cl)cc(Cl)c3)c(O)c2)cc1 | Not Active | – | 2.53 | 3.17 | 3.97 | 275% | – | – | – | –
Cc1ccc(Cn2nc(C(=O)NC3C4(C)CCC(C4)C3(C)C)cc2-c2ccc(Cl)c(C)c2)cc1 (configuration not stated) [SR-144528] | Not Active | – | – | – | – | 80.8% | inactive | – | – | –
CCCCCCC(=O)c1cc(O)c(-c2cc(Cl)cc(Cl)c2)c(O)c1 | Not Active | Not Active | > 10 | > 10 | – | – | – | – | – | –
COc1cc(C(=O)c2ccc(Cl)cc2)cc(O)c1-c1cc(Cl)cc(Cl)c1 | – | – | > 10 | > 10 | > 5 | 97.5% | 71.3% | 2.88 | – | –
O=C(c1cccc(C(F)(F)F)c1)c1cc(O)c(-c2cc(Cl)cc(Cl)c2)c(O)c1 | Not Active | Not Active | 4.13 | > 10 | – | – | – | – | – | –
COc1cc(C(=O)c2ccc(C)cc2)cc(O)c1-c1cc(Cl)cc(Cl)c1 | Not Active | – | > 10 | > 10 | > 5 | 129% | – | – | – | –
CCc1ccc(C(=O)c2cc(O)c(-c3cc(Cl)cc(Cl)c3)c(O)c2)cc1 | Not Active | – | 1.14 | 0.0376 | 0.0295 | 52.2% | – | – | Active | –
COc1cc(C(=O)c2ccc(C)cc2)cc(OC)c1-c1cc(Cl)cc(Cl)c1 | Not Active | Not Active | > 10 | > 10 | – | inactive | inactive | – | – | –
O=C(c1cc(O)c(-c2cc(Cl)cc(Cl)c2)c(O)c1)C1CCCCC1 | – | – | 0.299 | 1.59 | 2.54 | inactive | inactive | > 5 | – | 0.19
CCCCc1ccc(C(=O)c2cc(O)c(-c3cc(Cl)cc(Cl)c3)c(O)c2)cc1 | Not Active | – | > 10 | 0.464 | 0.254 | 176% | inactive | – | Active | > 21.5
CCCCc1ccc(C(=O)c2cc(O)c(-c3cc(Cl)cc(Cl)c3)c(OC)c2)cc1 | Not Active | – | > 10 | > 10 | > 5 | 108% | – | – | – | –
CCCCc1ccc(C(=O)c2cc(OC)c(-c3cc(Cl)cc(Cl)c3)c(OC)c2)cc1 | Not Active | Not Active | > 10 | > 10 | – | inactive | inactive | – | – | –
CCc1cccc(C(=O)c2cc(O)c(-c3cc(Cl)cc(Cl)c3)c(O)c2)c1 | Not Active | – | > 10 | 1.72 | > 5 | 184% | inactive | – | – | > 5.82
Cc1cccc(C(=O)c2cc(O)c(-c3cc(Cl)cc(Cl)c3)c(O)c2)c1 | Not Active | Not Active | > 10 | 2.62 | – | – | – | – | – | –
O=C(c1ccc(Cl)cc1)c1cc(O)c(-c2cc(Cl)cc(Cl)c2)c(O)c1 | – | – | 4.65 | 0.121 | 0.0897 | 119% | 169% | 3.28 | – | 38.5
CCCc1ccc(C(=O)c2cc(O)c(-c3cc(Cl)cc(Cl)c3)c(O)c2)cc1 | Not Active | – | > 10 | 0.0599 | 0.0288 | 50% | – | – | – | –
Cc1ccc(C(=O)c2cc(O)c(-c3cc(Cl)cc(Cl)c3)c(O)c2)cc1 | Not Active | – | 9.43 | 0.258 | 0.118 | 230% | inactive | – | – | 36.6
O=C(c1ccc(O)cc1)c1cc(O)c(-c2cc(Cl)cc(Cl)c2)c(O)c1 | Not Active | – | > 10 | > 10 | > 5 | 75.6% | inactive | – | – | –
O=C(c1ccccc1)c1cc(O)c(-c2cc(Cl)cc(Cl)c2)c(O)c1 | Not Active | – | – | – | – | 54.8% | inactive | – | Active | 39.4
O=C(c1ccc(C(F)(F)F)cc1)c1cc(O)c(-c2cc(Cl)cc(Cl)c2)c(O)c1 | – | – | > 10 | > 10 | > 5 | 49.7% | 37% | > 5 | – | –
Cc1cc(C)cc(C(=O)c2cc(O)c(-c3cc(Cl)cc(Cl)c3)c(O)c2)c1 | Not Active | Not Active | > 10 | > 10 | – | inactive | inactive | – | – | –
